Data on 20 compounds can be found in ChEMBL document CHEMBL1799943, “1-(5-Carboxyindol-1-yl)propan-2-one inhibitors of human cytosolic phospholipase A2α: effect of substituents in position 3 of the indole scaffold on inhibitory potency, metabolic stability, solubility, and bioavailability” (J Med Chem, 2010).

Data set [1] can be described thus: Partition coefficient, log P of the compound by reverse phase HPLC analysis. It counts as physicochemical. Conditions: octanol/water. The gist of the method:
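log P estimated from reversed-phase HPLC retention times of each compound's ketone form.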

Data set [2] is described as follows: Metabolic stability in rat liver microsomes assessed as compound remaining after 30 mins by UV-reverse phase HPLC analysis. It counts as ADME, Microsome. Conditions: read-out: Stability. (In general: Liver microsomes are a subcellular fraction often used to study metabolism.)
Data set [3] is described as follows: Drug level in C57Bl6 mouse plasma at 100 mg/kg, po after 1 hr by HPLC analysis. It counts as ADME, organism-based. Also on record: dose 100 mg/kg, route oral. The gist of the method: (§1)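 Male/female unspecified C57Bl6 mice (n = 3) got a single 100 mg/kg oral gavage dose as a suspension in 1% aqueous methylcellulose (8 μL/g). Blood was drawn at 1 and 2 h and centrifuged at 3000g for 20 min. Plasma was mixed with pH 7.4 PBS and acetonitrile, left 5 min at room temperature and spun at 2000g for 15 min. Supernatant went to reversed-phase C18 HPLC-UV for parent and alcohol metabolite.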

Data set [4] in a line: Drug level in C57Bl6 mouse intestine assessed per gut at 100 mg/kg, po after 2 hrs by HPLC analysis. It counts as ADME, organism-based. Also noted: dose 100 mg/kg, route oral. Conditions: read-out: Drug uptake. Put shortly: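 Whole intestines were taken from C57Bl6 mice (n = 3) 2 h after 100 mg/kg oral gavage in 1% methylcellulose. Each was minced, homogenized at 0 °C in pH 7.4 PBS and extracted with acetonitrile. Pellet washes with PBS/acetonitrile 1:1 were pooled, made up to volume, centrifuged and filtered. Parent and alcohol metabolite per whole gut were quantified by reversed-phase HPLC-UV.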

Data set [5] in a line: Drug level in C57Bl6 mouse plasma at 100 mg/kg, po after 2 hrs by HPLC analysis. It counts as ADME, organism-based. Also on record: dose 100 mg/kg, route oral. Put shortly:
as §1

In data set [6] the test system is Plasma. The experiment in a line: Drug level in C57Bl6 mouse plasma assessed as 3-(5-carboxypentanoyl)-1-(2-hydroxy-3-(4-octylphenoxy)propyl)-1H-indole-5-carboxylic acid at 100 mg/kg, po after 2 hrs by HPLC analysis. Conditions: in vivo. In kind it is ADME, organism-based. Also on record: dose 100 mg/kg, route oral. The gist of the method: as §1
In data set [7] the test system is Plasma. In words: Drug level in C57Bl6 mouse plasma assessed as 3-(5-carboxypentanoyl)-1-(2-hydroxy-3-(4-octylphenoxy)propyl)-1H-indole-5-carboxylic acid at 100 mg/kg, po after 1 hr by HPLC analysis. Also noted: dose 100 mg/kg, route oral. It counts as ADME, organism-based. The settings on record: in vivo. The gist of the method:
as §1

The nature of data set [8]: Drug level in C57Bl6 mouse bile at 100 mg/kg, po after 2 hrs by HPLC analysis. It counts as ADME, organism-based. Also on record: dose 100 mg/kg, route oral. The settings on record: read-out: Drug uptake. Put shortly:
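Mice (C57Bl6, n = 3) were dosed orally by gavage at 100 mg/kg in 1% methylcellulose and killed 2 h later for bile collection. For direct measurement, bile was diluted in pH 7.4 PBS with equal acetonitrile. Alternatively, bile in pH 5.5 PBS was digested with Helix pomatia β-glucuronidase HP-2 at 60 °C for 1 h, then acetonitrile was added. Both were centrifuged at 2000g and analysed by reversed-phase HPLC-UV.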

Data set [9] in a line: Drug level in rat plasma at 100 mg/kg, po after 4 hrs by HPLC analysis. It counts as ADME, organism-based. Also on record: dose 100 mg/kg, route oral.
In data set [10] the test system is Intestine. In words: Drug level in C57Bl6 mouse intestine assessed per gut at 100 mg/kg, po after 2 hrs by HPLC analysis in presence of Helix pomatia beta-glucuronidase HP2. In kind it is ADME, organism-based. Also noted: dose 100 mg/kg, route oral. The settings on record: in vivo.
Data set [11] relates to Intestine. The experiment in a line: Drug level in C57Bl6 mouse intestine assessed as 3-(5-Carboxypentanoyl)-1-[2-hydroxy-3-(4-octylphenoxy)propyl]indole-5-carboxylic acid level assessed per gut at 100 mg/kg, po after 2 hrs by HPLC analysis in presence of Helix pomatia beta-glucuronidase HP2. In kind it is ADME, organism-based. Also noted: dose 100 mg/kg, route oral. Conditions: in vivo.

Data set [12] deals with Intestine. The experiment in a line: Drug level in C57Bl6 mouse intestine assessed as 3-(5-carboxypentanoyl)-1-(2-hydroxy-3-(4-octylphenoxy)propyl)-1H-indole-5-carboxylic acid per gut at 100 mg/kg, po after 2 hrs by HPLC analysis. It counts as ADME, organism-based. Also on record: dose 100 mg/kg, route oral. The settings on record: in vivo. The gist of the method: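 Whole intestine removed 2 h after a single 100 mg/kg gavage (1% methylcellulose suspension) in C57Bl6 mice (n = 3). Tissue minced and homogenised in PBS pH 7.4 at 0 °C, then extracted with acetonitrile with repeated PBS/acetonitrile 1:1 washes, spun 2000g at 4 °C. Pooled extract made up to volume and analysed by reversed-phase HPLC-UV. Amount per gut, mean ± SD.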

Data set [13] can be described thus: Drug level in C57Bl6 mouse bile assessed as 3-(5-carboxypentanoyl)-1-(2-hydroxy-3-(4-octylphenoxy)propyl)-1H-indole-5-carboxylic acid at 100 mg/kg, po after 2 hrs by HPLC analysis. In kind it is ADME, organism-based. Also on record: dose 100 mg/kg, route oral. Conditions: in vivo.
The nature of data set [14]: Drug level in C57Bl6 mouse bile assessed as 3-(5-carboxypentanoyl)-1-(2-hydroxy-3-(4-octylphenoxy)propyl)-1H-indole-5-carboxylic acid at 100 mg/kg, po after 2 hrs by HPLC analysis in presence of Helix pomatia beta-glucuronidase HP2. It counts as ADME, organism-based. Also noted: dose 100 mg/kg, route oral. The settings on record: in vivo. The gist of the method:
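C57Bl6 mice (n = 3) were gavaged once with 100 mg/kg suspended in 1% aqueous methylcellulose, and bile was taken at 2 h. Bile in PBS pH 5.5 was treated with Helix pomatia β-glucuronidase HP-2 at 60 °C for 1 h to cleave glucuronides. Acetonitrile was then added, samples were left 5 min, spun 2000g for 15 min, and analysed by reversed-phase HPLC-UV. Mean ± SD.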

Data set [15] is described as follows: Drug level in C57Bl6 mouse plasma at 10 mg/kg, po after 2 hrs by HPLC analysis. In kind it is ADME, organism-based. Also on record: dose 10 mg/kg, route oral.
Data set [16] can be described thus: Drug level in C57Bl6 mouse plasma at 10 mg/kg, po after 1 hr by HPLC analysis. It counts as ADME, organism-based. Also on record: dose 10 mg/kg, route oral.

A word on the logP: it is a log measure of how a compound divides between an organic and an aqueous phase. In [1], `CCCCCCCCc1ccc(OCC(=O)Cn2cc(C(=O)c3ccccc3)c3cc(C(=O)O)ccc32)cc1` had a logP of 6.9. Besides, the remaining at 0.5 h in data set [2] came out at 95%.

Regarding `CCCCCCCCc1ccc(OCC(=O)Cn2cc(-c3nc(C)no3)c3cc(C(=O)O)ccc32)cc1`, the log partition coefficient (logP) in data set [1] amounted to 6.3. The remaining at 0.5 h in data set [2] was 81%.

Regarding `CCCCCCCCc1ccc(OCC(=O)Cn2cc(CC)c3cc(C(=O)O)ccc32)cc1`, the logP in [1] is > 7. For the same compound, the remaining at 0.5 h in [2] amounted to 84%.

In turn, `CCCCCCCCc1ccc(OCC(=O)Cn2cc(C(=O)c3ccc(C(=O)O)cc3)c3cc(C(=O)O)ccc32)cc1` came in with a logP in data set [1] of 5.6. In data set [2], the remaining at 0.5 h amounted to 87%.

Compound `Cc1noc(-c2cn(CC(=O)COc3ccc(Oc4ccccc4)cc3)c3ccc(C(=O)O)cc23)n1` yielded a logP in data set [1] of 3.1. Also, the remaining at 0.5 h in data set [2] was determined as 8%.

Consider `CCCCCCCCc1ccc(OCC(=O)Cn2cc(C(=O)CCCCC)c3cc(C(=O)O)ccc32)cc1`, for which the logP in data set [1] is > 7.

As to `CCCCCCCCc1ccc(OCC(=O)Cn2cc(C(=O)CCCCC(=O)O)c3cc(C(=O)O)ccc32)cc1`, the concentration at 1 h in data set [3] is < 200 ng/mL. The results for the concentration at 2 h in [4], in [5] and in data set [8] were 870000 ng/mL, < 200 ng/mL and 6000 ng/mL, respectively. Further, the logP in data set [1] was 5.3. Besides, the Cp in the data set with Plasma [6] and with Plasma [7] was < 100 ng/mL throughout.

The compound `CCCCCCCCCCCC(=O)c1c(C(=O)O)n(CCOc2ccc(CC(=O)O)cc2)c2ccccc12` registered a concentration at 4 h in [9] of 100000 ng/mL.

For `O=C(O)CCCCC(=O)c1cn(CC(=O)COc2ccc(Oc3ccccc3)cc2)c2ccc(C(=O)O)cc12`, the logP in [1] was 2.1. For the same compound, the remaining at 0.5 h in data set [2] was determined as 24%.

For the compound `CCCCCCCCc1ccc(OCC(=O)Cn2cc(CCCCCC)c3cc(C(=O)O)ccc32)cc1`, in data set [1], the logP is > 7. The remaining at 0.5 h in [2] came out at 94%.

Regarding `CC(C)C(=O)c1cn(CC(=O)COc2ccc(Oc3ccccc3)cc2)c2ccc(C(=O)O)cc12`, in data set [3], the concentration at 1 h was < 5000 ng/mL. Further, in data set [5], the concentration at 2 h was < 1000 ng/mL. The Drug uptake with Intestine [10] came to 404 µg; with Intestine [11], 875 µg.

`CCCCCCCCc1ccc(OCC(=O)Cn2cc(C(=O)CCC(=O)O)c3cc(C(=O)O)ccc32)cc1`: the logP in [1] was 5.1.

On to `CCCCCCCCc1ccc(OCC(O)Cn2cc(C(=O)CCCCC(=O)O)c3cc(C(=O)O)ccc32)cc1` (centres undefined), for which the Drug uptake was 14 µg/mL in the data set with Intestine [12], < 1 µg/mL in [13] and 33 µg/mL in data set [14].

For the compound `CCCCCCCCc1ccc(OCC(=O)Cn2cc(C(=O)C(F)(F)F)c3cc(C(=O)O)ccc32)cc1`, the logP in data set [1] was > 7. In [2], the remaining at 0.5 h amounted to 87%.

On to `CCCCCCCCc1ccc(OCC(=O)Cn2cc(C(=O)c3cccc(C(=O)O)c3)c3cc(C(=O)O)ccc32)cc1`, for which the logP in data set [1] was 5.7. Moreover, the remaining at 0.5 h in data set [2] amounted to 87%.

In the case of `CCCCCCCCc1ccc(OCC(=O)Cn2cc(C(=O)CCC)c3cc(C(=O)O)ccc32)cc1`, in [1], the logP was found to be 6.7.

As to `CCCCCCCCc1ccc(OCC(=O)Cn2cc(CCCC)c3cc(C(=O)O)ccc32)cc1`, the logP in data set [1] is > 7. For the same compound, the remaining at 0.5 h in data set [2] is 82%.

On to `CCCCCCCCc1ccc(OCC(=O)Cn2cc(C(=O)C(C)(C)C)c3cc(C(=O)O)ccc32)cc1`, for which the logP in data set [1] is > 7. For the same compound, the remaining at 0.5 h in data set [2] was 93%.

Turning to `COc1ccc2c(c1)c(CC(=O)O)c(C)n2C(=O)c1ccc(Cl)cc1` [INDOMETHACIN], the concentration at 2 h in data set [15] turned out to be 34000 ng/mL. For the same compound, the concentration at 1 h in data set [16] is 42000 ng/mL.

As to `CCCCCCCCc1ccc(OCC(=O)Cn2cc(C(=O)CCCC(=O)O)c3cc(C(=O)O)ccc32)cc1`, the logP in data set [1] amounted to 5.2. Further, the remaining at 0.5 h in data set [2] was 95%.
